Experimental data as given in ChEMBL document CHEMBL3352165 (Eur J Med Chem, 2014).

Columns and labels:
MCF7 = assay: Cytotoxicity against human MCF7 cells assessed as inhibition of cell growth after 72 hrs by sulforhodamine B assay; format: functional, cell-based; settings: MCF7, 72 h
Method in brief: (§1)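 Cells grown in RPMI-1640 with 5% FBS and plated at 5.0×10^4/ml. Next day exposed to 0.5–5000 ng/ml for 3 days. Survival read by sulforhodamine B staining. IC50 taken from growth curves; mean of at least three determinations.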

[1] = target: Receptor tyrosine-protein kinase erbB-2 (Homo sapiens, UniProt P04626); assay: Inhibition of HER2 (unknown origin) assessed as reduction in autophosphorylation by ELISA method
Method in brief: (§2)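 Phosphotyrosine ELISA with purified kinase (20 ng) and 5 µM ATP in buffer (50 mM HEPES pH 7.4, 20 mM MgCl2, 0.1 mM MnCl2, 0.2 mM Na3VO4, 1 mM DTT), 1 h at 37 °C, DMSO ≤1%. Detection by PY99 antibody, then HRP anti-mouse IgG with o-phenylenediamine, A490. IC50 by Logit from at least three independent tests.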

A-431 = assay: Cytotoxicity against human A431 cells assessed as inhibition of cell growth after 72 hrs by sulforhodamine B assay; format: functional, cell-based; settings: A-431, 72 h; method in brief: as §1
[2] = target: Mast/stem cell growth factor receptor Kit (Homo sapiens, UniProt P10721); assay: Inhibition of c-KIT (unknown origin) by ELISA method; method in brief: as §2
[3] = target: Vascular endothelial growth factor receptor 2 (Homo sapiens, UniProt P35968); assay: Inhibition of KDR (unknown origin) by ELISA method; method in brief: as §2
BT-474 = assay: Cytotoxicity against human BT474 cells assessed as inhibition of cell growth after 72 hrs by sulforhodamine B assay; format: functional, cell-based; settings: BT-474, 72 h; method in brief: as §1
[4] = Cytotoxicity against human SKBR3 cells assessed as inhibition of cell growth after 72 hrs by sulforhodamine B assay; format: functional, cell-based; settings: SK-BR-3, 72 h; method in brief: as §1
[5] = target: Epidermal growth factor receptor (Homo sapiens, UniProt P00533); assay: Inhibition of HER1 (unknown origin) assessed as reduction in autophosphorylation by ELISA method
[6] = target: Platelet-derived growth factor receptor beta (Homo sapiens, UniProt P09619); assay: Inhibition of PDGFRbeta (unknown origin) by ELISA method; method in brief: as §2
Mus musculus = assay: Toxicity in human Calu3 cells xenografted BALB/cA mouse assessed as body weight loss at 200 mg/kg, po measured every other day for 21 days; format: organism-based, Calu-3; set-up: dose 200 mg/kg, route oral; settings: in vivo, 504 h
Method in brief: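 Female BALB/cA nude mice, 6–7 weeks old, implanted s.c. on the mid-right flank with 2×10^6 Calu-3 cells in 0.2 ml PBS. At 60–150 mm³ tumour volume, mice randomised into six per treatment group (twelve vehicle controls). Oral dosing in 0.5% CMC aqueous solution with 0.1% Tween-80. Body weight recorded every other day for 21 d.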

[7] = Antitumor activity against human Calu3 cells xenografted in BALB/cA mouse assessed as tumor growth inhibition at 200 mg/kg, po; format: functional; settings: Calu-3, read-out: TGI
Method in brief: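 Female BALB/cA nude mice, 6–7 weeks old, implanted s.c. on midright side with 2×10^6 Calu-3 cells in 0.2 ml PBS. Grouped at 60–150 mm³ tumour volume (6 per treated group, 12 vehicle). Oral dosing in 0.5% CMC with 0.1% Tween-80. Caliper volume = L×W²×0.5; inhibition = (1 − T/C)×100% on relative tumour volume; weight tracked for 21 d.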

cells [8] = settings: Homo sapiens, SK-OV-3, 72 h
NCI-H460 = assay: cells; settings: Homo sapiens, NCI-H460, 72 h
[9] = AUC (0 to 24 hrs) in Beagle dog at 240 mg/kg, po administered as single dose measured after 0.25 to 24 hrs post dose by LC/MS/MS method; format: ADME, organism-based, Canis lupus familiaris; set-up: time < 24 hr, dose 240 mg/kg, route oral; settings: plasma
Method in brief: (§3)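 Single oral gavage of 240 mg/kg to beagle dogs (n = 6). Blood sampled at 0.25–24 h, kept on ice, centrifuged within 1 h (1000 × g, 4 °C, 15 min), plasma stored at −20 °C. Drug quantified by validated LC/MS/MS. AUC0–24 from non-compartmental analysis; Cmax and MRT taken directly from concentration–time data.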

[10] = Tmax in Beagle dog at 240 mg/kg, po administered as single dose measured after 0.25 to 24 hrs post dose by LC/MS/MS method; format: ADME, organism-based, Canis lupus familiaris; set-up: dose 240 mg/kg, route oral; settings: in vivo
Method in brief: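 Beagle dogs (n = 6), single oral gavage dose of 240 mg/kg. Plasma levels measured by validated LC/MS/MS. Tmax read directly from the concentration-time data.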

[11] = Cmax in Beagle dog at 240 mg/kg, po administered as single dose measured after 0.25 to 24 hrs post dose by LC/MS/MS method; format: ADME, organism-based, Canis lupus familiaris; set-up: dose 240 mg/kg, route oral; settings: in vivo; method in brief: as §3
[12] = Mean residence time in Beagle dog at 240 mg/kg, po administered as single dose measured after 0.25 to 24 hrs post dose by LC/MS/MS method; format: ADME, organism-based, Canis lupus familiaris; set-up: dose 240 mg/kg, route oral; settings: in vivo; method in brief: as §3
MDA-MB-453 = assay: cells; settings: Homo sapiens, MDA-MB-453, 72 h
cells [13] = settings: Homo sapiens, Calu-3, 72 h
MRC5 = assay: cells; settings: Homo sapiens, MRC5, 72 h
MDA-MB-231 = assay: cells; settings: Homo sapiens, MDA-MB-231, 72 h

Receptor tyrosine-protein kinase erbB-2, sequence (P04626 whole entry): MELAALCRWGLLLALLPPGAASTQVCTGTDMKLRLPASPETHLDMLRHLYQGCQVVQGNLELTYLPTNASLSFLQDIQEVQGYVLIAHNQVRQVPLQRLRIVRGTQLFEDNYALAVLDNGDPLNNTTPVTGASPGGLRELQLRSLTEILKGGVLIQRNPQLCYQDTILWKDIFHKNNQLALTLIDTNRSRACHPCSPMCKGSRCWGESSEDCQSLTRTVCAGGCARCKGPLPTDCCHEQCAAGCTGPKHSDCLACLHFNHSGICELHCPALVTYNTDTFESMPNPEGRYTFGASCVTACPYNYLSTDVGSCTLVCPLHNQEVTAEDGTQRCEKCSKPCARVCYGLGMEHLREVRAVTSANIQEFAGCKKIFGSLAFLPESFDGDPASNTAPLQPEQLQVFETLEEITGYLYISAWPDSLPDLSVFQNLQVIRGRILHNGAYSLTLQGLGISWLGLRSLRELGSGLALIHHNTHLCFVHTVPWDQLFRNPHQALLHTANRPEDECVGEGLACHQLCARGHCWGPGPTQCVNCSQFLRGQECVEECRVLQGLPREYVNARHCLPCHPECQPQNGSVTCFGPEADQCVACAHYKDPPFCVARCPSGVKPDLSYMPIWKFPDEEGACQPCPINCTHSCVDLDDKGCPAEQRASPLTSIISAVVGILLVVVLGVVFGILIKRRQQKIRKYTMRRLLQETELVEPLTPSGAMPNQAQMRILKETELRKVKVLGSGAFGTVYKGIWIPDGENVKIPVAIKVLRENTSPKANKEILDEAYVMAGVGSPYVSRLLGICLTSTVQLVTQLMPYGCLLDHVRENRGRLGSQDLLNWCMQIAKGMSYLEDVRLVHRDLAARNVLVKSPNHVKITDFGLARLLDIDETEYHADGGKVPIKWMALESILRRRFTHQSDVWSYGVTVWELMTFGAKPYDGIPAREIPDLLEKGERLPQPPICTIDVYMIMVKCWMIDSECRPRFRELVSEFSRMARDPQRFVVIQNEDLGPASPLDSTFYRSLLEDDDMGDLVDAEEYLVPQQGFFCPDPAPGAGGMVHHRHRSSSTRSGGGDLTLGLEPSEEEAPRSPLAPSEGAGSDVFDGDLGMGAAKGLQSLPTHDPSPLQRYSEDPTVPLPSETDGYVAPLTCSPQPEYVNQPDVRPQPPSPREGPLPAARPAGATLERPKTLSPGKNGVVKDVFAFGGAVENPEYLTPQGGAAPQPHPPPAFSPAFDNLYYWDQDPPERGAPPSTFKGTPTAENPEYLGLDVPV
Epidermal growth factor receptor, sequence (P00533 whole entry): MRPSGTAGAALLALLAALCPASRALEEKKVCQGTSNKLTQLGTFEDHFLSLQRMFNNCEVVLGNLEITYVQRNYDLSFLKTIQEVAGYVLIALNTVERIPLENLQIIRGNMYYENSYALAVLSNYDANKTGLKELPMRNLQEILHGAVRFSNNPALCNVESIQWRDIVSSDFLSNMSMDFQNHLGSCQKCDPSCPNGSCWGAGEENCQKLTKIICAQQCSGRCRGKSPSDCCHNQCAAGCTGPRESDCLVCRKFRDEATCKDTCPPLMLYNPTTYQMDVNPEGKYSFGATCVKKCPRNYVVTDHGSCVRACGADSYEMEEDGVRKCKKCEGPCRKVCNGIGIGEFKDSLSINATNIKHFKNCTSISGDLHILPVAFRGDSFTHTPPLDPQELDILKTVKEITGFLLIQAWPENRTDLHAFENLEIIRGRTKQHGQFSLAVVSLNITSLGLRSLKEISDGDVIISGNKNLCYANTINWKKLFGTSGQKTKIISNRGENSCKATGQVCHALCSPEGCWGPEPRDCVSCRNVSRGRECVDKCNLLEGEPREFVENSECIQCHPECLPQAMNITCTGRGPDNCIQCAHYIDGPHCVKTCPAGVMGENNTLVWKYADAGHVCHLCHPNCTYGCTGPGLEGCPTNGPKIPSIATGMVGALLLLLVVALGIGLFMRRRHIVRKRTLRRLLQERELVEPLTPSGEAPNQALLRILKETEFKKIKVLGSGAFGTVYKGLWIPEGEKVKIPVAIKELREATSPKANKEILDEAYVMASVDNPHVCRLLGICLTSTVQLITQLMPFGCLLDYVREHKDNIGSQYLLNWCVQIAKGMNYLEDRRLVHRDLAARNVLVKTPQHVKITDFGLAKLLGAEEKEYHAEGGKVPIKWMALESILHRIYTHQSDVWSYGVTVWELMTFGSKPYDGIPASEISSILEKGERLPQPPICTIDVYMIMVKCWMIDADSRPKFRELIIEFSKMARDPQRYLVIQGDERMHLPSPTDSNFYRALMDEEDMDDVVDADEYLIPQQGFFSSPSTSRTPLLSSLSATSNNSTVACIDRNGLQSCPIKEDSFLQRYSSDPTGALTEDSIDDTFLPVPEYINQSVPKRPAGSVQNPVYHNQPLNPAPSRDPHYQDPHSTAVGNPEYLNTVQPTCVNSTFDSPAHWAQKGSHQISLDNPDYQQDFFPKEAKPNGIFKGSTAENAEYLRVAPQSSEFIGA
Platelet-derived growth factor receptor beta, sequence (P09619 whole entry): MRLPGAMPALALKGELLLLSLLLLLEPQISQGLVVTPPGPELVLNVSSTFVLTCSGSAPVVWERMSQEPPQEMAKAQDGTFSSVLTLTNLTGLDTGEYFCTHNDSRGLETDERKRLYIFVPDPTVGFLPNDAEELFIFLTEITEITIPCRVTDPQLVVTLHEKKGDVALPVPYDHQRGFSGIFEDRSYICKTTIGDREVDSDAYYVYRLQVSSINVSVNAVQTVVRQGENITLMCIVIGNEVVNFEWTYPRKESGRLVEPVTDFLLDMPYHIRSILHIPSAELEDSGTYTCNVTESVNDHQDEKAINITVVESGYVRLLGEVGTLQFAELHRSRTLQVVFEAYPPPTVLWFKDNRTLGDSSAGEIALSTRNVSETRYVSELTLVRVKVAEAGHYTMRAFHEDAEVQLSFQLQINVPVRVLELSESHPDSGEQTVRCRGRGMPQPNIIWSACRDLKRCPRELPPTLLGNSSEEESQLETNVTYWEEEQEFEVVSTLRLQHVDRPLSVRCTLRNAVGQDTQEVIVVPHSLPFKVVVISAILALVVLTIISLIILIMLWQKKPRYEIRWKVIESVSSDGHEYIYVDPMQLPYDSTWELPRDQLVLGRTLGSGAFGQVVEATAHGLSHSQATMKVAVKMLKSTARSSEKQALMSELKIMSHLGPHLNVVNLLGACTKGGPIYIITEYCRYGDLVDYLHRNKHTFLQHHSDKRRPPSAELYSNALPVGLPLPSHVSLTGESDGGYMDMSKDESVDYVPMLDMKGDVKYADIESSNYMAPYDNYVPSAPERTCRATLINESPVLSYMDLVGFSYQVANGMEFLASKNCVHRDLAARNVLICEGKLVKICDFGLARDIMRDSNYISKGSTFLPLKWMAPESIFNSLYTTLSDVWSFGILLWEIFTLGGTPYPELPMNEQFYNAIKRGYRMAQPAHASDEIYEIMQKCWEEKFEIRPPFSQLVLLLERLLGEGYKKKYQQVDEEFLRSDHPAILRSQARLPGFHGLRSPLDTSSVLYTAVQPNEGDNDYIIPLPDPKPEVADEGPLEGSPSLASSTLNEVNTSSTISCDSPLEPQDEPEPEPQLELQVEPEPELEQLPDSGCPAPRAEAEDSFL
Vascular endothelial growth factor receptor 2, sequence (P35968 whole entry): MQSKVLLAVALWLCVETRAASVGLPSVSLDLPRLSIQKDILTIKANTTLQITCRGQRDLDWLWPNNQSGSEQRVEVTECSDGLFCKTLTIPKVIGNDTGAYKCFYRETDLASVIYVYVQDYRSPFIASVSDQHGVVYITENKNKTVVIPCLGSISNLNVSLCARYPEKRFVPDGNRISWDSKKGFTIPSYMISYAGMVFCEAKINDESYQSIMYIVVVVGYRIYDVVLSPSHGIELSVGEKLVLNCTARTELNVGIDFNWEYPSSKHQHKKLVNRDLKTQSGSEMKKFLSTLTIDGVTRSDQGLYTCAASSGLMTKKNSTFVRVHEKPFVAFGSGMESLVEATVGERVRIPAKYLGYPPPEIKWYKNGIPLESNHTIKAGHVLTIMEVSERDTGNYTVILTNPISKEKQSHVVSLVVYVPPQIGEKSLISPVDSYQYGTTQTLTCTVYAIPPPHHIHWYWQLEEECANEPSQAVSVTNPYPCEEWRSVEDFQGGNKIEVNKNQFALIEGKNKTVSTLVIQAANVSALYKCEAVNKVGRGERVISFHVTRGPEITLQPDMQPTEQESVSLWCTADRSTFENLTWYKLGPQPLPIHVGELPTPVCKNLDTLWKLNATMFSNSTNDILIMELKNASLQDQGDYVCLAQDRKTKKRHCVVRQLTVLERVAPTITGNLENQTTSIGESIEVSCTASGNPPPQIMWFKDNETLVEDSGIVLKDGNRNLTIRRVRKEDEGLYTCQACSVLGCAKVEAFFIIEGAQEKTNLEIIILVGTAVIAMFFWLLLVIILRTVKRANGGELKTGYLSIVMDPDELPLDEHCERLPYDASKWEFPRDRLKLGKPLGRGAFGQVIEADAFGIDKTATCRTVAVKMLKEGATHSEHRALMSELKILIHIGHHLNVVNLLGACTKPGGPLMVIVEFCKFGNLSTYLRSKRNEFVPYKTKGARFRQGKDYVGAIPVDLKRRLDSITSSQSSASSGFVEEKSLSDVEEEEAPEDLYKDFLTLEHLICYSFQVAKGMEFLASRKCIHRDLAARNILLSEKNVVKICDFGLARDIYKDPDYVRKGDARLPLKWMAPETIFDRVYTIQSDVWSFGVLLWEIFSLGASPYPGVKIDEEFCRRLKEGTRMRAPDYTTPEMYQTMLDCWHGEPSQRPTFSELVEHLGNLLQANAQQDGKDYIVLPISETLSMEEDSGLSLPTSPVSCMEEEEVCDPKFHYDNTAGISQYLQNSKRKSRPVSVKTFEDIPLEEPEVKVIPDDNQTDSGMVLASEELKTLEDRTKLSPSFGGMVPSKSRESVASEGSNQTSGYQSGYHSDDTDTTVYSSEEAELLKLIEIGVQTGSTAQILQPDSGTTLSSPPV

IC50 [1] [nM]	IC50 [2] [nM]	IC50 [3] [nM]	IC50 [5] [nM]	IC50 [6] [nM]	Structure (SMILES)	IC50 (MCF7) [nM]	IC50 (A-431) [nM]	IC50 (BT-474) [nM]	IC50 [4] [nM]	other results
3.4	> 200000	> 200000	17.6	> 200000	CS(=O)(=O)CC(N)c1ccc(-c2ccc3ncnc(Nc4ccc(OCc5cccc(F)c5)c(Cl)c4)c3c2)o1 (racemic)	6620	683	75.4	26.6	
152	> 200000	> 200000	89.6	> 200000	CCOC(=O)N[C@H](CS(C)(=O)=O)c1ccc(-c2ccc3ncnc(Nc4ccc(OCc5cccc(F)c5)c(Cl)c4)c3c2)o1	8930	884	120	106	
10.6	> 200000	> 200000	13.5	> 200000	CS(=O)(=O)C[C@H](N)c1ccc(-c2ccc3ncnc(Nc4ccc(OCc5cccc(F)c5)c(Cl)c4)c3c2)o1	9340	632	116	84.1	
48.3	> 200000	> 200000		> 200000	CC(C)NC(CS(C)(=O)=O)c1ccc(-c2ccc3ncnc(Nc4ccc(OCc5cccc(F)c5)c(Cl)c4)c3c2)o1 (racemic)	6110	623	94.4	101	
3.6	> 200000	> 200000	6.8	> 200000	CN(C)C(CS(C)(=O)=O)c1ccc(-c2ccc3ncnc(Nc4ccc(OCc5cccc(F)c5)c(Cl)c4)c3c2)o1 (racemic)	6120	604	48.6	36.2	Activity (Mus musculus): Non-toxic; inhibition in vivo at 200 mg/kg [7]: 58%
158	> 200000	> 200000	110	> 200000	CCCCCCOC(=O)N[C@H](CS(C)(=O)=O)c1ccc(-c2ccc3ncnc(Nc4ccc(OCc5cccc(F)c5)c(Cl)c4)c3c2)o1	> 10000	1200	1920	1050	
2.9	> 200000	> 200000	10.8	> 200000	CS(=O)(=O)C[C@@H](N)c1ccc(-c2ccc3ncnc(Nc4ccc(OCc5cccc(F)c5)c(Cl)c4)c3c2)o1	6830	663	69.2	21	IC50 (cells [8]): 410 nM; IC50 (NCI-H460): > 100000 nM; AUC(0-t) at 24 h [9]: 20300 ng·h/mL; Tmax [10]: 5 h; Cmax [11]: 2100 ng/mL; MRT [12]: 6.8 h; IC50 (MDA-MB-453): 240 nM; IC50 (cells [13]): 220 nM; IC50 (MRC5): > 100000 nM; IC50 (MDA-MB-231): > 100000 nM
52.2	> 200000	> 200000	28.7	> 200000	CS(=O)(=O)CCNC(CS(C)(=O)=O)c1ccc(-c2ccc3ncnc(Nc4ccc(OCc5cccc(F)c5)c(Cl)c4)c3c2)o1 (racemic)	7010	684	104	123	
58.6	> 200000	> 200000	77.2	> 200000	CS(=O)(=O)CC(NC1CCCCC1)c1ccc(-c2ccc3ncnc(Nc4ccc(OCc5cccc(F)c5)c(Cl)c4)c3c2)o1 (racemic)	9130	773	174	162	
164	> 200000	> 200000	92.8	> 200000	CCCCOC(=O)N[C@H](CS(C)(=O)=O)c1ccc(-c2ccc3ncnc(Nc4ccc(OCc5cccc(F)c5)c(Cl)c4)c3c2)o1	9210	1090	1000	702	
1	> 200000	> 200000	34.8	> 200000	CNC(CS(C)(=O)=O)c1ccc(-c2ccc3ncnc(Nc4ccc(OCc5cccc(F)c5)c(Cl)c4)c3c2)o1 (racemic)	6520	648	76.8	30.1	
26.1	> 200000	> 200000	30.4	> 200000	CN(C)[C@@H](CS(C)(=O)=O)c1ccc(-c2ccc3ncnc(Nc4ccc(OCc5cccc(F)c5)c(Cl)c4)c3c2)o1	6670	768	83.2	27.8	
15.5	> 200000	> 200000	14.7	> 200000	CCNC(CS(C)(=O)=O)c1ccc(-c2ccc3ncnc(Nc4ccc(OCc5cccc(F)c5)c(Cl)c4)c3c2)o1 (racemic)	8730	884	109	33.9	
